Article PMC5497803 (Cancer Science, 2017)

Legend:
MV4;11 cells [1] = assay: Cell proliferation MTT assay; type: cell-based; details: Homo sapiens, MV4-11, 72 h, read-out: IC50 value, MV4;11
Procedure, shortened: (§1)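 Cells kept in RPMI-1640 with 10% FBS at 37°C, 5% CO2. In 96-well plates, cells exposed in triplicate to a range of test compound concentrations for 72 h at 37°C. Viability read by MTT conversion to coloured product. IC50 by curve fitting; mean ± SEM of three independent experiments.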

MV4;11 cells [2] = assay: Cell cycle analysis by flow cytometry; type: cell-based, human; details: MV4;11, 24 h, 1 μM; control 63.3%
MV4;11 xenografts = assay: MV4; type: in vivo, nude mice
p110δ [3] = target: T1, p110δ (Homo sapiens, UniProt O00329); assay: PI3K isoform-specific cell-based assay, anti‐IgM–stimulated Raji cells; details: anti‐IgM 1 μg/mL 10 min, then 3 h drug
T1 sequence (O00329 whole entry, species assumed, canonical isoform): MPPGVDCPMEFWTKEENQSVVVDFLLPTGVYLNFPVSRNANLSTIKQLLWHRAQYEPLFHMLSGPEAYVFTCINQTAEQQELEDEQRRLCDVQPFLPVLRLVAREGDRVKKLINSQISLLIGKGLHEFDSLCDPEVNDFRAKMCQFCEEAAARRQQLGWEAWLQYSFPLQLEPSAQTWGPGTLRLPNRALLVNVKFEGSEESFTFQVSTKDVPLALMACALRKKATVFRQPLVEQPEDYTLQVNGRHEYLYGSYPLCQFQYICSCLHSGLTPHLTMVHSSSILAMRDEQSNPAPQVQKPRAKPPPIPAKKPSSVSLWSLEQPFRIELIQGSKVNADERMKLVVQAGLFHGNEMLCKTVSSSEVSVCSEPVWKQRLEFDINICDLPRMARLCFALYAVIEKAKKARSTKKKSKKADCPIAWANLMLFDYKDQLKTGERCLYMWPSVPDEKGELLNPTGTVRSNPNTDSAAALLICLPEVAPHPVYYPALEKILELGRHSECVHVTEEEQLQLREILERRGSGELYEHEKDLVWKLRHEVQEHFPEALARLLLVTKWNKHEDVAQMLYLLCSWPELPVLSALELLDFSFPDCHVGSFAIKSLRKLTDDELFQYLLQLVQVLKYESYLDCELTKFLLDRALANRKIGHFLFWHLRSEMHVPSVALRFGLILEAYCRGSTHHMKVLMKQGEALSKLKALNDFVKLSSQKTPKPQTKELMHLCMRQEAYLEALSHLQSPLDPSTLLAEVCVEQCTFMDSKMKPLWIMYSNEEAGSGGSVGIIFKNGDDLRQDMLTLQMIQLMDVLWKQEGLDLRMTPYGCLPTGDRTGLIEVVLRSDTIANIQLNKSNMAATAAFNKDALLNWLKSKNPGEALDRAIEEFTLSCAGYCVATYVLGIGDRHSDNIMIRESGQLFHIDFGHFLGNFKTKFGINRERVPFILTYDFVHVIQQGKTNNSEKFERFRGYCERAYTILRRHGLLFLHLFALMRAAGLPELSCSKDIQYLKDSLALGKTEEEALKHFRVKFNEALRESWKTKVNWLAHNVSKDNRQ
T1 sequence (P27986 whole entry partner, species assumed, canonical isoform): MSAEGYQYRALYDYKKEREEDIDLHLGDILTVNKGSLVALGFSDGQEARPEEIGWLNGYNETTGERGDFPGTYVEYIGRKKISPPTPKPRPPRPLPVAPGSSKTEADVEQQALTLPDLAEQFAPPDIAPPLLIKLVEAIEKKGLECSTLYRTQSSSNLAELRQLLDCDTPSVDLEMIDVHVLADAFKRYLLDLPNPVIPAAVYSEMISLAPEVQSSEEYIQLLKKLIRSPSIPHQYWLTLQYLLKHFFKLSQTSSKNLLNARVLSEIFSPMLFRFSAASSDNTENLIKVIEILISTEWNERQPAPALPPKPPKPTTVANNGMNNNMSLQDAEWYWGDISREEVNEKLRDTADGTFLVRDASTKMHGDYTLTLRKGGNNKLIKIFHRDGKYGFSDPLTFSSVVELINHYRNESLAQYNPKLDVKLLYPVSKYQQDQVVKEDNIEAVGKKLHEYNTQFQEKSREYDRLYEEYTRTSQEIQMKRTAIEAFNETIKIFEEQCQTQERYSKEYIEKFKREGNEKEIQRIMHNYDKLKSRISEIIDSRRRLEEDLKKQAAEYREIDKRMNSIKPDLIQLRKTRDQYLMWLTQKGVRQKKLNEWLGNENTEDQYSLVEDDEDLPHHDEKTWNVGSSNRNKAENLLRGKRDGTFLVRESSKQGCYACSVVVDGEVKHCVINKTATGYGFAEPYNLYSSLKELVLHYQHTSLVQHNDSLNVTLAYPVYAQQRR

MV4;11 cells [4] = assay: Apoptosis, Annexin V staining and cleaved caspases/PARP; type: cell-based, human; details: MV4;11 (and RS4;11), 48 h
Procedure, shortened: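 MV4;11 and RS4;11 cells exposed to test compound at several concentrations for 48 h. Whole-cell lysates were resolved by SDS-PAGE, blotted onto PVDF and probed for PARP and caspase-3, -8 and -9 cleavage, with ECL detection.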

[5] = tested on: phosphorylation of AKT and ERK in AML cells; assay: Constitutive PI3K/AKT and ERK signaling in AML cells; type: cell-based, human; details: Kasumi‐1 and EOL‐1 cells, 1 μM, 3 h
Procedure, shortened: (§2)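 Cells in RPMI-1640/10% FBS treated with 1 μM test compound for 3 h, with no added stimulus. Whole-cell lysates separated by SDS-PAGE and transferred to PVDF. Probed for phospho-AKT (S473, T308), phospho-ERK1/2, phospho-S6 and phospho-P70S6K; ECL detection.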

p110δ [6] = target: T1, p110δ; assay: PI3K ELISA kinase assay, recombinant class I PI3K; type: biochemical
[7] = tested on: panel of other protein kinases; assay: SelectScreen kinase profiling, whole panel; type: biochemical; details: 1000 nM
[8] = tested on: p110δ‐negative MM.1R cell line; assay: Cell proliferation MTT assay; type: cell-based; details: 72 h
Procedure, shortened: as §1

[9] = tested on: peripheral blood mononuclear cells; assay: Cytotoxicity against peripheral blood mononuclear cells; type: cell-based; details: 10 μM; data not shown
RS4;11 xenografts = assay: RS4; type: in vivo, nude mice
Procedure, shortened: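 Female Balb/cA nude mice, 5–6 weeks old, inoculated subcutaneously with 5–9 × 10^6 MV4;11 or RS4;11 cells and randomised at 100–300 mm3. Dosed orally with 30 or 60 mg/kg daily for 21 days, or vehicle (vehicle n = 12, treated n = 6). Tumour volume taken as (length × width²)/2; body weight and toxicity signs recorded. Tumours collected 3 h after last dose for western blot.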

p110α [10] = target: T2, p110α (Homo sapiens, UniProt P42336); assay: PI3K isoform-specific cell-based assay, SK‐BR‐3 cells; details: 3 h
T2 sequence (P42336 whole entry, species assumed, canonical isoform): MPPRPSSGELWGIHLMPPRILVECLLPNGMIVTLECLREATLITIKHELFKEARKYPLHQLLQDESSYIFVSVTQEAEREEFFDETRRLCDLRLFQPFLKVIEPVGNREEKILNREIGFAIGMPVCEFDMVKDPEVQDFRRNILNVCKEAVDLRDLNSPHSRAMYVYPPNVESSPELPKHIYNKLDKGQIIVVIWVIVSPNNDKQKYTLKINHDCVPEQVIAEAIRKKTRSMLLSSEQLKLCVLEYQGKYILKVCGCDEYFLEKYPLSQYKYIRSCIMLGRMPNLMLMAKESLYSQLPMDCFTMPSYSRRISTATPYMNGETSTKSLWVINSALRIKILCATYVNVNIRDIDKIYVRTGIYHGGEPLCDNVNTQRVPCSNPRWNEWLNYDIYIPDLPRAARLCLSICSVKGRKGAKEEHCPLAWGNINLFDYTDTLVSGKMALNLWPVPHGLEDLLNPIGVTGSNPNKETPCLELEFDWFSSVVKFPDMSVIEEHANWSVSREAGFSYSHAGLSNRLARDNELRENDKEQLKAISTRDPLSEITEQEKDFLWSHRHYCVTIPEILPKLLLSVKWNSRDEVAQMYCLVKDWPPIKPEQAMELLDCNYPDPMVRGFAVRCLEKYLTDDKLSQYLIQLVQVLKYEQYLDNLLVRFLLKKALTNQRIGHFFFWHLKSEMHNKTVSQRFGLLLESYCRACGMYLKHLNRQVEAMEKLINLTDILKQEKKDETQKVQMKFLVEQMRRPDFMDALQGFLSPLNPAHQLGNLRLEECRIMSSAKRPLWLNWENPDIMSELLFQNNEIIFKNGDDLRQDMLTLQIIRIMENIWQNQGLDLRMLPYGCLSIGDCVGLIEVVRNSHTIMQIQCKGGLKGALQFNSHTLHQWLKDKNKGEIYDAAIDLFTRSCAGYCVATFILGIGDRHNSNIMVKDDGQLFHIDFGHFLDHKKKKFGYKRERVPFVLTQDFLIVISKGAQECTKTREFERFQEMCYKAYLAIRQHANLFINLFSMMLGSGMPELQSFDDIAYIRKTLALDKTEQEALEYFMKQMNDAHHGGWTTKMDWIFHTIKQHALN
T2 sequence (P27986 whole entry partner, species assumed, canonical isoform): as the sequence (P27986 whole entry partner, species assumed, canonical isoform) above
Procedure, shortened: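 SK-BR-3 cells exposed to test compound for 3 h. Cell lysates western blotted with phospho-specific antibodies for AKT phosphorylation.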

p110β [11] = target: T3, p110β (Homo sapiens, UniProt P42338); assay: PI3K isoform-specific cell-based assay, LPA-stimulated PC‐3 cells; details: LPA 10 μM, 3 h drug; compared with Raji cells
T3 sequence (P42338 whole entry, species assumed, canonical isoform): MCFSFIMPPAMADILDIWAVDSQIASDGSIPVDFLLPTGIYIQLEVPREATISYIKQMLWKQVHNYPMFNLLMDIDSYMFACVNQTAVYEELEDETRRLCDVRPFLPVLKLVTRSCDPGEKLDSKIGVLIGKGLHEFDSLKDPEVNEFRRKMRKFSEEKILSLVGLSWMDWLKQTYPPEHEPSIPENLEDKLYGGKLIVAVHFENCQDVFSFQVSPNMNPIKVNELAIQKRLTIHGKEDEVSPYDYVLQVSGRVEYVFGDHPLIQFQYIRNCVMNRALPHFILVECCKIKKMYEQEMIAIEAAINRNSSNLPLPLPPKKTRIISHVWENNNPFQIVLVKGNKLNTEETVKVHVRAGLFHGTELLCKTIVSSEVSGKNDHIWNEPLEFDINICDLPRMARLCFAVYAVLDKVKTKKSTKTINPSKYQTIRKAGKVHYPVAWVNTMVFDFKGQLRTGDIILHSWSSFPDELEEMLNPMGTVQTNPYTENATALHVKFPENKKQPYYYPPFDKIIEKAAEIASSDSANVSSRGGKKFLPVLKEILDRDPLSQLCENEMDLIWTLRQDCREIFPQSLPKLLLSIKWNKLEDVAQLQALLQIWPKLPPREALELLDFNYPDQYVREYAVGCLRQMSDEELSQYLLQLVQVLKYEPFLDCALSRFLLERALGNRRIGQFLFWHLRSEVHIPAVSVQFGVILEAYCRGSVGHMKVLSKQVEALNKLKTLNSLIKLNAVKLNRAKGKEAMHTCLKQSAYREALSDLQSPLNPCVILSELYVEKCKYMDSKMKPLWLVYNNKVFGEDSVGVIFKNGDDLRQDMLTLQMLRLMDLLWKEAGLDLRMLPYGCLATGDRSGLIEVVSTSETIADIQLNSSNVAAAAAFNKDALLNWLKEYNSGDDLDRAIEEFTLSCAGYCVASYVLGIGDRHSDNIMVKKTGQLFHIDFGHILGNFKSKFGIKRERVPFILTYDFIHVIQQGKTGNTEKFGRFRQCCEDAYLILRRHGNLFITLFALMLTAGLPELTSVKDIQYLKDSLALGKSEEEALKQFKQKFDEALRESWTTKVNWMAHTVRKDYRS
T3 sequence (P27986 whole entry partner, species assumed, canonical isoform): as the sequence (P27986 whole entry partner, species assumed, canonical isoform) above
Procedure, shortened: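 PC-3 cells stimulated with LPA (10 μM) for 10 min, then exposed to test compound for a further 3 h. Cell lysates western blotted for AKT phosphorylation.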

p110γ = p110γ (Mus musculus, UniProt Q9JHG7); assay: PI3K isoform-specific cell-based assay, C5a-stimulated RAW264.7 cells; details: C5a 50 ng/mL, 3 h drug; compared with Raji cells
Chain of p110γ (Q9JHG7 whole entry, canonical isoform): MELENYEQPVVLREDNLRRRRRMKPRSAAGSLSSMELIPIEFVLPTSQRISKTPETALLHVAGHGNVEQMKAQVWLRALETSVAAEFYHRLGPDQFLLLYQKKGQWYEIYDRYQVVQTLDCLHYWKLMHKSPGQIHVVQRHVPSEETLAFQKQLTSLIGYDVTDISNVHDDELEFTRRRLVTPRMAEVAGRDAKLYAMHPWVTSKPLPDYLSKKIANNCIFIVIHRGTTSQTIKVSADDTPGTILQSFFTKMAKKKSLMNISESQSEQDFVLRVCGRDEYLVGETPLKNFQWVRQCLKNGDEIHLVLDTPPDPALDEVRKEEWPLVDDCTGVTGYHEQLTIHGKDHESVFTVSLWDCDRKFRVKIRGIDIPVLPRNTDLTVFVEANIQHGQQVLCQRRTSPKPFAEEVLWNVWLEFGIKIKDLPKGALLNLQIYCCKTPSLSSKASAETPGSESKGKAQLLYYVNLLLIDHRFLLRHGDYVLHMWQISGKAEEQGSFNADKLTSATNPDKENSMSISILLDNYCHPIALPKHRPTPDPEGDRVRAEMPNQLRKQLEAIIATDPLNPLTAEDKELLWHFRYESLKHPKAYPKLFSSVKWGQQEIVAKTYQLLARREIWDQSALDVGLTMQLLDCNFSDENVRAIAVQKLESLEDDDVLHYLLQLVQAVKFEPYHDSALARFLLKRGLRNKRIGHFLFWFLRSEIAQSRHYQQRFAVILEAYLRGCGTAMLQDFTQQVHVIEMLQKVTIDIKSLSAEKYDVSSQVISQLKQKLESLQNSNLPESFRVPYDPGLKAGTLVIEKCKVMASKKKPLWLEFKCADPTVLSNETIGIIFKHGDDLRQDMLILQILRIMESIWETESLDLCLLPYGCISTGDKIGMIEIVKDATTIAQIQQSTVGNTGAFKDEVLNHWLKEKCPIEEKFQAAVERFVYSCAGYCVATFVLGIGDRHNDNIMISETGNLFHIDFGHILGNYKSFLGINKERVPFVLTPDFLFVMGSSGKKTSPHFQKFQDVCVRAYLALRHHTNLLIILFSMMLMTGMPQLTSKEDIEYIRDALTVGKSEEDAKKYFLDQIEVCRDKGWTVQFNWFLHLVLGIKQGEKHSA

[12] = Pharmacokinetic study in MV4; type: in vivo; details: single oral dose 60 mg/kg, MV4;11 tumor‐bearing mice
Procedure, shortened: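 MV4;11 tumour-bearing nude mice given a single oral 60 mg/kg dose or vehicle. Plasma and tumours collected at times from 0.5 to 24 h. Drug levels in plasma and tissue measured by HPLC/tandem MS; tumour extracts western blotted for phospho-AKT and phospho-ERK.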

[13] = tested on: phosphorylation of AKT or ERK in MM.1R cells; assay: Constitutive PI3K/AKT and ERK signaling in MM.1R cells; type: cell-based; details: low expression of p110δ; 1 μM, 3 h
Procedure, shortened: as §2

[14] = previous study ref 38; cited from earlier work
p110α [15] = target: T2, p110α; assay: biochemical
p110β [16] = target: T3, p110β; assay: biochemical

Q: Which results are given for `CC[C@H](Nc1ncnc2[nH]cnc12)c1nc2cccc(F)c2c(=O)n1-c1ccccc1` [CAL‐101, Idelalisib, reference compound]?
A: IC50 (MV4;11 cells [1]): 2400 nM; G1 phase cells (MV4;11 cells [2]): 70.7%; Tumor growth inhibition (MV4;11 xenografts; MV4;11 xenografts, 90 mg/kg oral daily): 50%; Tumor growth inhibition (MV4;11 xenografts; MV4;11 xenografts, 180 mg/kg oral daily): 61%; Phosphorylation of AKT, S6 and ERK in anti‐IgM–stimulated Raji cells (p110δ [3]): concentration‐dependent decrease; Apoptosis induction (MV4;11 cells [4]): weaker induction of apoptosis; Phosphorylation of AKT and ERK in p110δ‐positive AML cells [5]: preferentially inhibited phosphorylation of AKT relative to ERK

Q: Which IC50 (p110δ [6]) does the source give for `c1cnc2ccc(Nc3nc(NC4CC4)c4nc[nH]c4n3)cc2c1` [Puquitinib] here?
A: The IC50 was 3.3 ± 0.6 nM.

Q: What about the “Inhibitory activity against a panel of other protein kinases” value [7] of the same molecule?
A: The value was “little or no inhibitory activity”.

Q: And the IC50 (MV4;11 cells [1])?
A: Its IC50 is 100 nM.

Q: And the “Cytotoxicity in p110δ‐negative MM.1R cell line” value [8]?
A: The value was “minimal cytotoxicity”.

Q: And the “Cytotoxicity against peripheral blood mononuclear cells” value [9]?
A: The value was “no cytotoxicity”.

Q: What about the G1 phase cells (MV4;11 cells [2]) of the same molecule?
A: The G1 phase cells was 83.0%.

Q: What about the “Levels of pAKT and pERK in tumor tissues” value (MV4;11 xenografts; MV4;11 and RS4;11 tumor models, 3 h after last dose) of the same molecule?
A: Its value is “significantly decreased”.

Q: And the “Tolerability (body weight loss, signs of toxicity)” value (MV4;11 xenografts; MV4;11 and RS4;11 xenograft studies, all groups)?
A: The value was “well tolerated”.

Q: And the “Phosphorylation of AKT and ERK in tumor tissue after a single dose” value (MV4;11 xenografts; MV4;11 xenograft, single oral 60 mg/kg, 0.5 to 24 h)?
A: Its value is “inhibited in a time‐dependent manner”.

Q: What about the Tumor growth inhibition (MV4;11 xenografts; MV4;11 xenografts, 30 mg/kg oral daily for 21 days, final treatment day) of the same molecule?
A: The Tumor growth inhibition was 72%.

Q: What about the Complete tumor regression (MV4;11 xenografts; MV4;11 xenografts, 60 mg/kg oral daily) of the same molecule?
A: The Complete tumor regression was “three of six”.

Q: What about the Tumor growth inhibition (MV4;11 xenografts; MV4;11 xenografts, 60 mg/kg oral daily for 21 days, final treatment day) of the same molecule?
A: The Tumor growth inhibition was 103%.

Q: And the “Antitumor efficacy of combination versus single agents” value (MV4;11 xenografts; MV4;11 xenografts, 30 mg/kg puquitinib combined with 2 mg/kg daunorubicin, P < 0.01)?
A: The value was “significantly superior”.

Q: What about the Tolerability of combination (MV4;11 xenografts; MV4;11 xenografts, puquitinib with daunorubicin or cytarabine) of the same molecule?
A: The Tolerability of combination was “generally well tolerated”.

Q: What about the Tumor growth inhibition (RS4;11 xenografts; 30 mg/kg oral daily for 21 days) of the same molecule?
A: Its Tumor growth inhibition is 50%.

Q: What about the Tumor growth inhibition (RS4;11 xenografts; 60 mg/kg oral daily for 21 days) of the same molecule?
A: The Tumor growth inhibition was 69%.

Q: What about the “Phosphorylation of AKT, S6 and ERK in anti‐IgM–stimulated Raji cells” value (p110δ [3]) of the same molecule?
A: The value was “concentration‐dependent decrease”.

Q: And the “p110α/AKT phosphorylation in SK‐BR‐3 cells” value (p110α [10])?
A: The value was “No obvious inhibitory activity”.

Q: And the “LPA‐stimulated phosphorylation of AKT in PC‐3 cells” value (p110β [11])?
A: The value was “much weaker”.

Q: And the “C5a‐stimulated phosphorylation of AKT in RAW 264.7 cells” value (p110γ)?
A: The value was “much weaker”.

Q: What about the Apoptosis induction (MV4;11 cells [4]) of the same molecule?
A: Its Apoptosis induction is “increased in a dose‐dependent manner”.

Q: What about the “Appearance in plasma and tumor tissue” value [12] of the same molecule?
A: Its value is “appeared rapidly”.

Q: And the “Phosphorylation of AKT and ERK in p110δ‐positive AML cells” value [5]?
A: The value was “significantly inhibited”.

Q: And the “Phosphorylation of AKT or ERK in MM.1R cells” value [13]?
A: The value was “did not affect”.

Q: What about the Hyperglycemia [14] of the same molecule?
A: The Hyperglycemia was “no puquitinib‐related hyperglycemia”.

Q: What about the IC50 (p110α [15]) of the same molecule?
A: The IC50 was 993 ± 320 nM.

Q: What about the IC50 (p110β [16]) of the same molecule?
A: Its IC50 is 959 ± 367 nM.
